Results reported in ChEMBL document CHEMBL1145475, “Expression and purification of an active form of the Mycobacterium leprae DNA gyrase and its inhibition by quinolones” (Antimicrob Agents Chemother, 2007).
Activity calls are given as the source filed them. The calls are words filed in the database; no cut-off is given here.

How the values were obtained:
Mycobacterium leprae [1] = assay: Antibacterial activity in Mycobacterium leprae infected mouse foot-pad model assessed as parasite killing at >150 mg/kg/day after 9 months; assay type: functional
Mycobacterium leprae [2] = assay: Inhibition of Mycobacterium leprae recombinant DNA gyrase expressed in Escherichia coli assessed as inhibition of pBR322 DNA supercoiling
Procedure, shortened: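 His-tagged M. leprae GyrA and GyrB were expressed separately in E. coli, purified by nickel chelate chromatography, and reconstituted (1 U gyrase). Substrate was 0.4 μg relaxed pBR322 in 40 mM Tris-HCl pH 7.5, 25 mM KCl, 20 mM Mg acetate, 2 mM spermidine, 4 mM DTT, tRNA, BSA, and 3 mM ATP, run 1 h at 30°C.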

Mycobacterium leprae [3] = assay: Antibacterial activity against Mycobacterium leprae at 5 ug/mL after 11 to 18 days; assay type: functional
Mycobacterium leprae [4] = assay: Effect on Mycobacterium leprae recombinant DNA gyrase expressed in Escherichia coli assessed as enhancement of supercoiled pBR322 DNA cleavage
Mycobacterium leprae [5] = assay: Antibacterial activity in Mycobacterium leprae infected mouse foot-pad model assessed as parasite killing at 150 mg/kg/day after 9 months; assay type: functional
Mycobacterium leprae [6] = assay: Antibacterial activity in Mycobacterium leprae infected mouse foot-pad model assessed as parasite killing at >300 mg/kg/day after 9 months; assay type: functional
Mycobacterium leprae [7] = assay: Antibacterial activity in Mycobacterium leprae infected mouse foot-pad model assessed as parasite killing at 25 mg/kg/day after 9 months; assay type: functional
Mycobacterium leprae [8] = assay: Antibacterial activity in Mycobacterium leprae infected mouse foot-pad model assessed as parasite killing at 15 mg/kg/day after 9 months; assay type: functional
Mycobacterium leprae [9] = assay: Antibacterial activity in Mycobacterium leprae infected mouse foot-pad model assessed as parasite killing at 50 mg/kg/day after 9 months; assay type: functional

SMILES | IC50 (Mycobacterium leprae [2]) [µg/mL] | Activity (Mycobacterium leprae [3]) | CC25 (Mycobacterium leprae [4]) [µg/mL] | further results
O=C(O)c1cn(C2CC2)c2cc(N3CCNCC3)c(F)cc2c1=O [CIPROFLOXACIN] | 3.5 | 32 |  | Activity (Mycobacterium leprae [1]): >99%
NC1CCN(c2c(F)cc3c(=O)c(C(=O)O)cn(C4CC4)c3c2Cl)C1 (stereo not drawn) [CLINAFLOXACIN] | 3 |  | 0.6 | 
C[C@H]1NCc2cc(-c3ccc4c(=O)c(C(=O)O)cn(C5CC5)c4c3OC(F)F)ccc21 [GARENOXACIN] | 3.5 |  | 3 | 
COc1c(N2CCNC(C)C2)c(F)cc2c(=O)c(C(=O)O)cn(C3CC3)c12 (stereo not drawn) [GATIFLOXACIN] | 2 |  | 1 | 
C[C@H]1COc2c(N3CCN(C)CC3)c(F)cc3c(=O)c(C(=O)O)cn1c23.C[C@H]1COc2c(N3CCN(C)CC3)c(F)cc3c(=O)c(C(=O)O)cn1c23.O [LEVOFLOXACIN] | 7 |  | 3 | 
COc1c(N2C[C@@H]3CCCN[C@@H]3C2)c(F)cc2c(=O)c(C(=O)O)cn(C3CC3)c12 [MOXIFLOXACIN] |  |  |  | Activity (Mycobacterium leprae [5]): >99%
CCn1cc(C(=O)O)c(=O)c2ccc(C)nc21 [NALIDIXIC ACID] | 300 |  |  | Activity (Mycobacterium leprae [4]): inactive
CC1COc2c(N3CCN(C)CC3)c(F)cc3c(=O)c(C(=O)O)cn1c23 (stereo not drawn) [OFLOXACIN] | 10 | 20 | 10 | Activity (Mycobacterium leprae [5]): >99%
CCn1cc(C(=O)O)c(=O)c2cc3c(cc21)OCO3 [OXOLINIC ACID] | 170 |  |  | Activity (Mycobacterium leprae [4]): inactive
CCn1cc(C(=O)O)c(=O)c2cc(F)c(N3CCN(C)CC3)cc21 [PEFLOXACIN] | 23 | 29 |  | Activity (Mycobacterium leprae [6]): >99%
N[C@@H]1CN(c2c(F)cc3c(=O)c(C(=O)O)cn([C@@H]4C[C@@H]4F)c3c2Cl)CC12CC2 [SITAFLOXACIN ANHYDROUS] | 1 |  | 0.5 | Activity (Mycobacterium leprae [7]): >99%
C[C@@H]1CN(c2c(F)c(N)c3c(=O)c(C(=O)O)cn(C4CC4)c3c2F)C[C@H](C)N1 [SPARFLOXACIN] | 5 |  | 1 | Activity (Mycobacterium leprae [8]): >99%
CC1CN(c2cc3c(cc2F)c(=O)c(C(=O)O)cn3-c2ccc(F)cc2F)CCN1 (stereo not drawn) [TEMAFLOXACIN] | 26 | 29 | 11 | Activity (Mycobacterium leprae [9]): >99%
